For test [1], the species on record is Cavia porcellus. Put plainly: Inhibition of LTB4-induced contraction of guinea pig lung parenchyma strips. The test is classed as functional.
For test [2], the target named is T1, Leukotriene B4 receptor (Homo sapiens, UniProt Q9NPC1+Q15722). The test is described as follows: Inhibition of LTB4-induced human neutrophil CD11b/CD18 integrin up-regulation. The class given is functional.
The target in test [3] is Leukotriene B4 receptor (Cavia porcellus). Put plainly: Inhibition of [3H]LTB4 receptor binding in guinea pig lung membrane.
Test [4] concerns the target T1, Leukotriene B4 receptor. The test is described as follows: Inhibition of [3H]LTB4 receptor binding in human neutrophils. The test is classed as protein assay.
For test [5], the system named is Cavia porcellus. The test is described as follows: In vivo antagonistic activity against LTB4 induced airway obstruction in guinea pig following oral administration. The class given is functional. The gist of the method: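 Guinea pigs dosed orally 2 h before a 3.0 µg/kg iv LTB4 challenge. Animals killed 1 min after challenge. Excised lung gas volume (ELGV) measured as the index of airway obstruction severity. Means ± SEM, 3-14 guinea pigs per group.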

For test [6], the system named is Cavia porcellus. Put plainly: In vivo antagonistic activity against LTB4 induced airway obstruction in guinea pig following intravenous administration. The class given is functional. In a few lines:
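Guinea pigs dosed intravenously 5 min before a 3.0 µg/kg iv LTB4 challenge. Animals killed 1 min after challenge. Excised lung gas volume (ELGV) measured as the index of airway obstruction severity. Means ± SEM, 3-14 guinea pigs per group; ED50 in mg/kg.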

The structures appear in SMILES notation.

In the test listed under Cavia porcellus [1], `CCc1cc(C(C)=O)c(O)cc1OCCCCCC(C)(C)c1nn[n-]n1.[Na+]` gave a pKB of 6.7.

For the molecule `CCCc1cc(CC)c(OCCCCCC(C)(C)c2nn[n-]n2)cc1O.[Na+]`, the IC50 worked out at 161 nM against Leukotriene B4 receptor [2] and 9.3 nM on Leukotriene B4 receptor [4]. This molecule yielded a pKB in the test filed under Cavia porcellus [1] of 7.6. This molecule displayed an inhibitory constant (Ki) in test [3] of 14.2 nM.

`CCc1cc(-c2ccccn2)c(O)cc1OCCCCCC(C)(C)c1nn[n-]n1.[Na+]`: in test [3], the Ki came to 196 nM. On Leukotriene B4 receptor [4], this molecule gave an IC50 of 453 nM.

With `CCc1cc(-c2ccc(N(C)C)cc2)c(O)cc1OCCCCCC(C)(C)c1nn[n-]n1.[Na+]`, the inhibition constant (Ki) in test [3] amounted to 85.9 nM. The molecule further gave an IC50 on Leukotriene B4 receptor [4] of 15.8 nM.

On to `CCc1cc(-c2ccc(F)cc2)c(O)cc1OCCCCCC(C)(C)c1nn[n-]n1.[Na+]`, for which the ED50 in the test on Cavia porcellus [5] is 0.56 mg/kg; in the test with Cavia porcellus [6], 0.03 mg/kg. The pKB in the test listed under Cavia porcellus [1] was determined as 8.3.

As to `CCc1cc(-c2cccc(C(F)(F)F)c2)c(O)cc1OCCCCCC(C)(C)c1nn[n-]n1.[Na+]`, the inhibition constant Ki in test [3] stood at 76.9 nM. The IC50 on Leukotriene B4 receptor [4] was 33.2 nM.

Regarding `CCOc1cc(CC)c(OCCCCCC(C)(C)c2nn[n-]n2)cc1O.[Na+]`, the pKB in the test listed under Cavia porcellus [1] worked out at 6.6.

In the case of `CCc1cc(-c2ccccc2)c(O)cc1OCCCCCC(C)(C)c1nn[n-]n1.[Na+]`, the ED50 amounted to 0.7 mg/kg in the test with Cavia porcellus [5] and 0.05 mg/kg in the test on Cavia porcellus [6]. In the test listed under Cavia porcellus [1], this molecule yielded a pKB of 8.3.

For orientation: pKB means the negative decadic logarithm of the KB, by convention in mol/L. A higher pKB goes with a small KB. As usually defined, the IC50 is the concentration that inhibits the measured activity by half. Low readings indicate higher potency, high ones lower potency. One may read the Ki as a measure of affinity in units of concentration, obtained from inhibition or displacement. Lower therefore signals higher affinity. As usually defined, the ED50 is the dose at which the effect has come halfway, by size or by number of responders.

Values taken from ChEMBL document CHEMBL1126984, “o-phenylphenols: potent and orally active leukotriene B4 receptor antagonists” (J Med Chem, 1993).
